This is an account of results in ChEMBL document CHEMBL5649170, “Sustained microglial depletion with CSF1R inhibitor impairs parenchymal plaque development in an Alzheimer's disease model” (Nat Commun, 2019).

Data set [1] can be described thus: Dissociation constant, pKa of compound. Format: physicochemical.
Data set [2] is described as follows: Inhibition of BCR-CSF1R (unknown origin) expressed in mouse BaF3 cells assessed as inhibition of IL3-dependent cell proliferation incubated for 3 days by ATPlite 1step Luminescence Assay reagent based assay. The note with it: Homo sapiens, BaF3, 72 h. (ATP-based viability assays read luminescence as a measure of living cells.)
The nature of data set [3]: Inhibition of BCR-CSF1R (unknown origin) expressed in mouse BaF3 cells assessed as inhibition of BCR-CSF1R dependent cell proliferation incubated for 3 days by ATPlite 1step Luminescence Assay reagent based assay. The note with it: Homo sapiens, BaF3, 72 h.
A short description of data set [4]: Octanol to water partition coefficient, logD of the compound. Format: physicochemical.
Data set [5] can be described thus: Inhibition of BCR-KIT (unknown origin) expressed in mouse BaF3 cells assessed as inhibition of BCR-KIT dependent cell proliferation incubated for 3 days by ATPlite 1step Luminescence Assay reagent based assay. The note with it: Homo sapiens, BaF3, 72 h.
Data set [6] concerns Mus musculus. Briefly: Antialzheimer activity in 5XFAD mouse assessed as number of plaques per FOV in […] cortex at 75 ppm administered as rodent chow starting from 1.5 months and measured after 5 months by immunolabeling based confocal microscopic analysis (reference value: […] to […]). Format: functional. The note with it: route po, time 3.5 months, 2555 h.
The subject of data set [7] is Mus musculus. In words: Antialzheimer activity in 5XFAD mouse assessed as microglial numbers by measuring number of Iba positive cells per FOV in […] cortex at 75 ppm administered as rodent chow starting from 1.5 months and measured after 5 months by immunolabeling based confocal microscopic analysis (reference value: 176 to 654). Format: functional. The note with it: route po, time 3.5 months, 2555 h. The method in brief:
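5xFAD mice fed PLX3397 at 75 ppm in AIN-76A chow from 1.5 to 5 months of age; retrosplenial and somatosensory cortex sections stained with Thio-S and immunolabeled for IBA1; confocal imaging, IBA1+ cells and plaques quantified per region; two-tailed independent t-test, n = 4–5 per group, mean ± SEM.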

A short description of data set [8]: Inhibition of BCR-KIT (unknown origin) expressed in mouse BaF3 cells assessed as inhibition of IL3 dependent cell proliferation incubated for 3 days by ATPlite 1step Luminescence Assay reagent based assay. The note with it: Homo sapiens, BaF3, 72 h.
For the next data set, the system named is Brain. Briefly: Drug penetration in mouse brain. The note with it: in vivo. The format is ADME, tissue-based.
Data set [9] in a line: Permeability in human Caco-2 cells. Format: ADME, cell-based. The note with it: read-out: permeability. For orientation: Caco-2 monolayers are a common model of the intestinal barrier.
For data set [10], the target named is Fibroblast growth factor receptor 3 (Homo sapiens, UniProt P22607). In words: Inhibition of FGFR3 (unknown origin).
For data set [11], the target named is AMP-activated protein kinase (AMPK) alpha-1/beta-1/gamma-1 (Homo sapiens, UniProt P54619+Q13131+Q9Y478). In words: Inhibition of AMPK_A1/B1/G1 (unknown origin). The format is protein-complex assay.
Data set [12] in a line: AUC (0 to infinity) in dog at 1.00 mg/kg, iv administered as single dose. The note with it: in vivo. Format: ADME, organism-based, Canis lupus familiaris.
Data set [13] can be described thus: Prevention of Chrm3 gene downregulation in 5XFAD mouse hippocampus assessed as percent change in Reads Per kilo base per Million mapped reads at 1200 ppm administered as rodent chow starting from 1.5 months and measured after 7 months by RNA-Seq analysis (reference value: 46.176 to 86.158 %). Format: functional. The note with it: route po, time 5.5 months, 4015 h.

A short description of data set [14]: Toxicity in wildtype mouse assessed as number of entries to center zone at 1200 ppm administered as rodent chow for 10 to 24 weeks by Open field test (reference value: 19 to 63). The note with it: in vivo, po, time 10-24 weeks.
Data set [15] can be described thus: AUC (0 to infinity) in female rat at 45 mg/kg, po administered as single dose via gavage. The format is ADME, organism-based. The note with it: in vivo.
Data set [16] deals with Mus musculus. In words: Effect on APP processing pathway in 5XFAD mouse assessed as C-terminal PS1 protein signal intensity in cortex at 1200 ppm administered as rodent starting from 1.5 months and measured after 7 months (reference value: 42.868 to 145.444 %). Format: functional. The note with it: route po, time 5.5 months, 4015 h.
Data set [17] has as its target Receptor-type tyrosine-protein kinase FLT3 (Homo sapiens, UniProt P36888). In words: Inhibition of FLT3 (unknown origin) in presence of ATP by enzymatic assay.
Data set [18] can be described thus: Effect on Cst7 gene expression in 5XFAD mouse cortex at 1200 ppm administered as rodent chow starting from 1.5 months and measured after 7 months by RNA-Seq analysis (reference value: 9.853 to 27.586 RPKM). Format: functional. The note with it: route po, time 5.5 months, 4015 h.
The target in data set [19] is Serine/threonine-protein kinase D2 (Homo sapiens, UniProt Q9BZL6). Briefly: Inhibition of PRKD2 (unknown origin).
In data set [20] the target is Ribosomal protein S6 kinase alpha-2 (Homo sapiens, UniProt Q15349). Briefly: Inhibition of RPS6KA2 (unknown origin).
Data set [21] in a line: Effect on Cx3cr1 gene expression in wild type mouse hippocampus at 1200 ppm administered as rodent chow starting from 1.5 months and measured after 7 months by RNA-Seq analysis (reference value: 9.911 to 12.014 RPKM). The format is functional. The note with it: route po, time 5.5 months, 4015 h.
The nature of data set [22]: Effect on Hexb gene expression in 5XFAD mouse hippocampus at 1200 ppm administered as rodent chow starting from 1.5 months and measured after 7 months by RNA-Seq analysis (reference value: 90.736 to 123.2 RPKM). The format is functional. The note with it: route po, time 5.5 months, 4015 h.
Data set [23] addresses Tyrosine-protein kinase JAK2 (Homo sapiens, UniProt O60674). In words: Inhibition of JAK2 (unknown origin).
The test system of data set [24] is Mus musculus. Briefly: Antialzheimer activity in 5XFAD mouse assessed as alteration in plaque morphology by measuring mean plaque intensity in subiculum at 1200 ppm administered as rodent chow starting from 1.5 months and measured after 7 months by Thio-S labeling based confocal microscopic analysis (reference value: 129.81 to 150.11). Format: functional. The note with it: route po, time 5.5 months, 4015 h.

Data set [25] has as its system Mus musculus. Briefly: Antialzheimer activity in 5XFAD mouse assessed as number of Thio-S positive plaques per FOV in thalamus at 1200 ppm administered as rodent chow starting from 1.5 months and measured after 4 months by Thio-S staining based confocal microscopic analysis (reference value: 139 to 224). Format: functional. The note with it: route po, time 2.5 months, 1825 h.

Data set [26] deals with Serine/threonine-protein kinase MARK1 (Homo sapiens, UniProt Q9P0L2). In words: Inhibition of MARK1 (unknown origin).
The nature of data set [27]: Oral bioavailability in female rat at 45 mg/kg administered as single via gavage. The note with it: in vivo. The format is ADME, organism-based.
Data set [28] has as its system Mus musculus. In words: Antialzheimer activity in 5XFAD mouse assessed as amyloidbeta40 level in detergent insoluble cortex fraction measured per microgram protein at 1200 ppm administered as rodent chow starting from 1.5 months and measured after 7 months by ELISA (reference value: 615.15 to 39796 pg). Format: functional. The note with it: route po, time 5.5 months, 4015 h. A digest of the protocol:
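PLX5622 at 1200 ppm in chow given to 5xFAD mice from 1.5 months to 4 or 7 months of age; cortex and thalamus homogenized in TPER (detergent-soluble), pellets re-homogenized in 70% formic acid and spun 100,000 g, 1 h, 4 °C (insoluble); protein by Bradford/Lowry; Aβ species measured by Meso Scale electrochemiluminescence immunoassay, normalized to protein; n = 7–8 per group at 7 months.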
Background: An ELISA detects its analyte on a solid surface through an enzyme-linked reagent.

Data set [29] has as its system Mus musculus. In words: Antialzheimer activity in 5XFAD mouse assessed as number of Thio-S positive plaques per FOV in thalamus at 1200 ppm administered as rodent chow starting from 1.5 months and measured after 7 months by Thio-S staining based confocal microscopic analysis (reference value: 97 to 282). Format: functional. The note with it: route po, time 5.5 months, 4015 h.

The nature of data set [30]: Effect on Itgax gene expression in wild type mouse hippocampus at 1200 ppm administered as rodent chow starting from 1.5 months and measured after 7 months by RNA-Seq analysis (reference value: 0.057 to 0.109 RPKM). The format is functional. The note with it: route po, time 5.5 months, 4015 h.

For orientation: pKa means the negative logarithm of the acid dissociation constant. Low values mean a stronger acid or weaker base, high ones a weaker acid or stronger base. The IC50 is the concentration that gives 50% inhibition. In general, logD refers to lipophilicity at a set pH, counting ionised and neutral species. Low readings indicate a more hydrophilic compound, high ones a more lipophilic compound. Usually AUC(0-inf) stands for total exposure, with the tail of the curve extrapolated. A high value points to high exposure. What is called bioavailability is dose-corrected exposure relative to a reference, in per cent. Read a high bioavailability as good availability.

Serine/threonine-protein kinase MARK1, sequence (Q9P0L2 whole entry): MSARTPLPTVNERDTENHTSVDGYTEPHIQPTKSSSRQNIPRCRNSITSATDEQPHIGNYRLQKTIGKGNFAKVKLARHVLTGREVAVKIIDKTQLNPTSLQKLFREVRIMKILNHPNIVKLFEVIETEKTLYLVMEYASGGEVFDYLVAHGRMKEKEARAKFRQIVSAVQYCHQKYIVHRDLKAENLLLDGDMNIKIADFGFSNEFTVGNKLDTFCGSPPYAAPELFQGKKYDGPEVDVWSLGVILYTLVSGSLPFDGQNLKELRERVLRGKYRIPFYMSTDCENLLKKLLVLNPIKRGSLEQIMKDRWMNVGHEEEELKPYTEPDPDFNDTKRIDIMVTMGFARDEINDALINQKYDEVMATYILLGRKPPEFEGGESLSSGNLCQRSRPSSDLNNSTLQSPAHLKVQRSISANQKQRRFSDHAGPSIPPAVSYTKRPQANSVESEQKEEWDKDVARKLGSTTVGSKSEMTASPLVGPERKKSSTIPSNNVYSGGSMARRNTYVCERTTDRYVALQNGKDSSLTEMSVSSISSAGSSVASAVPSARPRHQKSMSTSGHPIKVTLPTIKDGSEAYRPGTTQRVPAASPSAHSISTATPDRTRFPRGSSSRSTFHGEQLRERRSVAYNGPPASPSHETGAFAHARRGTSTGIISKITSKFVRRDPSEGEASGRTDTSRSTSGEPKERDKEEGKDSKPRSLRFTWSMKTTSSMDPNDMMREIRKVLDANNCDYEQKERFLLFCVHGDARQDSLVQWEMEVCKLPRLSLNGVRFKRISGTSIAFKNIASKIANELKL
Fibroblast growth factor receptor 3, sequence (P22607 whole entry): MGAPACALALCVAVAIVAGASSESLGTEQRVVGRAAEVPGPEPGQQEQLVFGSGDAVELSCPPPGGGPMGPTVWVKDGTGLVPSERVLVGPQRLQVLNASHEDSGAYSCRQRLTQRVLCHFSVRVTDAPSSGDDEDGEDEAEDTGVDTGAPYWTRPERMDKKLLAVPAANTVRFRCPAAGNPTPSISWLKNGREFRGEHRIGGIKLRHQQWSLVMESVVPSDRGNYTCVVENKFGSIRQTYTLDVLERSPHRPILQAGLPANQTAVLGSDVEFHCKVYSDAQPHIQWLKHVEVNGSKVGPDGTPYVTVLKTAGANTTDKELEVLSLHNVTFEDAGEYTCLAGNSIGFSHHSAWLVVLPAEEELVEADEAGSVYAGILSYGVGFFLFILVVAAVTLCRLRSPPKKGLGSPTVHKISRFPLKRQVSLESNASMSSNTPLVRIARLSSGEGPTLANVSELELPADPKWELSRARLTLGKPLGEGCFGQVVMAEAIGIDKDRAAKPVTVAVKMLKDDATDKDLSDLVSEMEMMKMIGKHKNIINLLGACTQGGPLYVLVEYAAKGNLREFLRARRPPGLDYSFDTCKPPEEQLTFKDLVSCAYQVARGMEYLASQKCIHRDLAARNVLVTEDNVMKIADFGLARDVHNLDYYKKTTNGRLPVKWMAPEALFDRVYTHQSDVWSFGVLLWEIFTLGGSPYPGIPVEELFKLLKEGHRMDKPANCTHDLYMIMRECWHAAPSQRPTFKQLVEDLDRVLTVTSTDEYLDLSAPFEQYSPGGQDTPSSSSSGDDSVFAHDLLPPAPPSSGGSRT
Ribosomal protein S6 kinase alpha-2, sequence (Q15349 whole entry): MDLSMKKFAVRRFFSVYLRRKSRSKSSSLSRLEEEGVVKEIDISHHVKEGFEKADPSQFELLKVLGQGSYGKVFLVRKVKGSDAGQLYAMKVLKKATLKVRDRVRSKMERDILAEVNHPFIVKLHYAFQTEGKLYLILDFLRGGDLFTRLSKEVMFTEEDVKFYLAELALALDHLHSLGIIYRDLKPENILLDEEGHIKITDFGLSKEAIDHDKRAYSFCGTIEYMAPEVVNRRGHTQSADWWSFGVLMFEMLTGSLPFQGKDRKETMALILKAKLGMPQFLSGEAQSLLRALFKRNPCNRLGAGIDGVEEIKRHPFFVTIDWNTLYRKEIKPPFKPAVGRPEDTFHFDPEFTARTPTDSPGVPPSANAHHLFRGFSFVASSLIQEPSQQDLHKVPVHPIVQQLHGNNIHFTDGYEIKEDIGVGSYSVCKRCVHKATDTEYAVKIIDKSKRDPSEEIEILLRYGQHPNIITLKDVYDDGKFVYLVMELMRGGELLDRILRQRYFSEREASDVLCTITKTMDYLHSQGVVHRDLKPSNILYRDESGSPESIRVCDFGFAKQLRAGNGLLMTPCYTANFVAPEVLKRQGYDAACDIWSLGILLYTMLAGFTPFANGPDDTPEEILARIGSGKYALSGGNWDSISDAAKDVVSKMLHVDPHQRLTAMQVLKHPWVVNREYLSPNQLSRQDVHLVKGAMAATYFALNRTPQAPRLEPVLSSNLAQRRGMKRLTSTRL
Serine/threonine-protein kinase D2, sequence (Q9BZL6 whole entry): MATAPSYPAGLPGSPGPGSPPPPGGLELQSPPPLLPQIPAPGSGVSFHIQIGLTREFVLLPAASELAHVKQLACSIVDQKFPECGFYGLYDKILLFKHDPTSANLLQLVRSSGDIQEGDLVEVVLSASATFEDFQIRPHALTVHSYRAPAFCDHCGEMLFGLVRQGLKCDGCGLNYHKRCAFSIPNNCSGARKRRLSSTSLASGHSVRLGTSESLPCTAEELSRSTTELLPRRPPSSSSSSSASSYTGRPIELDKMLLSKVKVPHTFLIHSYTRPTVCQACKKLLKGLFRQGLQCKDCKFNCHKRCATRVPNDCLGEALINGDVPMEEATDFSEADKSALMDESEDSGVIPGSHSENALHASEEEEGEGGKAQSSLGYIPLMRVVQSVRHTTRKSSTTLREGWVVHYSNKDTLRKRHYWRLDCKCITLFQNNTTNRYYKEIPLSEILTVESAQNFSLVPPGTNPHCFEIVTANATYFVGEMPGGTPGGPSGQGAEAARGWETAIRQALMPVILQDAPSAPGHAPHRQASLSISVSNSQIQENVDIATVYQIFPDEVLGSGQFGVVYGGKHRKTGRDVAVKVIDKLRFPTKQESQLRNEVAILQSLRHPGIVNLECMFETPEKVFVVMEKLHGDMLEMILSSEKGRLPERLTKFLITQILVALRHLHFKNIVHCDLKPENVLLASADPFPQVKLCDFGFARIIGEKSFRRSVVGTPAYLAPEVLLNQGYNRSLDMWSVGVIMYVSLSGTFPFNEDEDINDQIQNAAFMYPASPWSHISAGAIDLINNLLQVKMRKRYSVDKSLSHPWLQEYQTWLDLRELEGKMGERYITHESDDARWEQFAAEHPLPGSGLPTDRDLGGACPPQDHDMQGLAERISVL
AMP-activated protein kinase (AMPK) alpha-1/beta-1/gamma-1, sequence (P54619 whole entry): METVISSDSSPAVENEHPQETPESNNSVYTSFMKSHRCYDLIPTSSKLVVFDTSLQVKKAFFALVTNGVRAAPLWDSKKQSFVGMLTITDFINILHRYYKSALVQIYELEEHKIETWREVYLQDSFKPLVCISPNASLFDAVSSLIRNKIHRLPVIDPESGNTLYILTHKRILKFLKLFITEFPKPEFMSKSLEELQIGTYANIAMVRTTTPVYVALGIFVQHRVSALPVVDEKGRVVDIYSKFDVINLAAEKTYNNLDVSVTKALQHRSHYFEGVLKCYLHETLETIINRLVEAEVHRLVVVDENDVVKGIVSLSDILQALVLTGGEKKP
AMP-activated protein kinase (AMPK) alpha-1/beta-1/gamma-1, sequence (Q9Y478 whole entry): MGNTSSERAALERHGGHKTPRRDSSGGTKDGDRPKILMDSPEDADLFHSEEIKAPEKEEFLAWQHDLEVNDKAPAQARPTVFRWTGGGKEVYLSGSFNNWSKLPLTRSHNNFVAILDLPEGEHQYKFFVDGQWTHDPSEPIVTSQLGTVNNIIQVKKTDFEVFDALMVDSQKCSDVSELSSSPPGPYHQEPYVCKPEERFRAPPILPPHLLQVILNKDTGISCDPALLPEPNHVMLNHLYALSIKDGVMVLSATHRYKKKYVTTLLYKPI
AMP-activated protein kinase (AMPK) alpha-1/beta-1/gamma-1, sequence (Q13131 whole entry): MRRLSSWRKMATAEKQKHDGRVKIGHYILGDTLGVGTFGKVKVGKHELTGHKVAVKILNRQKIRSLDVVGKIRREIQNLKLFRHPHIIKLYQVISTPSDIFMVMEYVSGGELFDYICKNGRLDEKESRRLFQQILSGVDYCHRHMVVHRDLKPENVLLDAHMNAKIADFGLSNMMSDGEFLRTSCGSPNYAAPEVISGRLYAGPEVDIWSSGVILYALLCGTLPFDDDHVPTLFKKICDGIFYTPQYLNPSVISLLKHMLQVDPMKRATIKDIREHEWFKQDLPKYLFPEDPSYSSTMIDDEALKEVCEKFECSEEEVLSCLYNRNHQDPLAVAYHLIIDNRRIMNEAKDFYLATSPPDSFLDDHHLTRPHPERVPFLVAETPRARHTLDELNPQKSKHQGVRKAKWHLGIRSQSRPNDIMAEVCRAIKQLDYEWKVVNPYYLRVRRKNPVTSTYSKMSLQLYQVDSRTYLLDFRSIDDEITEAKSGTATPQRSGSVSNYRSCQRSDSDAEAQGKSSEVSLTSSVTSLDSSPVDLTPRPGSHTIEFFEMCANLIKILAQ

Molecule `FC(F)(F)c1ccc(CNc2ccc(Cc3c[nH]c4ncc(Cl)cc34)cn2)cn1` [PEXIDARTINIB] came in with a pKa in data set [1] of 5.2. For the same molecule, the IC50 in data set [2] was greater than 10 µM; in [3] it was 0.009 µM; in [5], 0.11 µM; in [8] it was greater than 10 µM. The same molecule had a logD in [4] of 3.35. Moreover, the Activity in the data set with Mus musculus [6] is reported as 34; in the data set on Mus musculus [7], 229. Further, the Drug uptake in the data set on Brain was ~ 5%. For the same molecule, the Papp in data set [9] came to 1.4 ×10⁻⁶ cm/s.

As to `COc1ncc(F)cc1CNc1ccc(Cc2c[nH]c3ncc(C)cc23)c(F)n1` [PLX-5622], the IC50 in data set [10] is greater than 1 µM; in [11] it was greater than 1 µM; in data set [2] it was greater than 10 µM; in data set [3], 0.017 µM; in [5] it was 2.7 µM; in data set [17] it was 0.39 µM. Also, the IC50 in [19] is greater than 1 µM; in data set [20], greater than 1 µM; in [8], greater than 10 µM; in [23], greater than 1 µM; in data set [26], greater than 1 µM. In data set [1], the pKa stood at 4.14. The AUC(0-inf) came to 6230 ng·h/mL in data set [12] and 181000 ng·h/mL in data set [15]. Further, the Activity is 85.99% in [13]; 14 in [14]; 12.015% in the data set with Mus musculus [16]; 0.887 RPKM in data set [18]; 0.074 RPKM in [21]; 16.382 RPKM in data set [22]. The Activity was determined as 83.86 in the data set with Mus musculus [24]; 76 in the data set with Mus musculus [25]; 89.514 pg with Mus musculus [28]; 45 with Mus musculus [29]; 0 RPKM in data set [30]. The same molecule registered a pH-dependent lipophilicity (logD) in data set [4] of 3.92. In [27], this molecule yielded a bioavailability of 89%. Further, the Drug uptake in the data set on Brain is given as ~ 20%. Also, the Papp in [9] is 12.2 ×10⁻⁶ cm/s.
